# Source: PubChem BioAssay
# SR-BI DiI inh – mouse SR-BI HDL lipid transfer inhibition. Q61009. inhibition, % at 12.5 µM. hit rate 0.96% among 320,000. ldlA[mSR-BI] CHO cells, DiI-HDL uptake fluorescence, 3 h;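 active means mean replicate inhibition of at least 70% and a set share of replicates each scoring 70 or more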;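 further: 0% = median of neutral control wells and 100% = median of positive control wells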
# AHR activator – human AHR activation; P35869; activation, % at 5 µM; AHR-responsive luciferase reporter cells, luminescence; hit rate 2.5% among 320,000; in the data active means activation above about 47%;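 further: 0% = vehicle wells and 100% = reference agonist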
# HIF act – HIF pathway transcriptional activation; U2OS HRE-luciferase reporter, luminescence; normalized: DMSO 0%, desferrioxamine 100%; activation, % at 7.5 µM (by protocol); hit rate 0.32% among 300,000;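 active means mean activation of at least 10% of the iron chelator positive control signal, with at least half of replicates also reaching 10%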
# ABCB6 inh 2 – human ABCB6 transporter inhibition. Q9NP58. K562-ABCB6 porphyrin accumulation, flow cytometry, 1 h; hits give low values. fluorescence ratio to DMSO, % at 10 µM. hit rate 0.19% among 360,000. AID 602162;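 active means fluorescence ratio to DMSO below 75%, the collection mean minus 3 SD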;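 further: signal is porphyrin accumulated inside mitochondria; 100% equals median channel fluorescence of DMSO control wells; lower ratio means ABCB6 inhibition with less porphyrin fluorescence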
# Target sequence (Q9NP58 whole entry, looked up): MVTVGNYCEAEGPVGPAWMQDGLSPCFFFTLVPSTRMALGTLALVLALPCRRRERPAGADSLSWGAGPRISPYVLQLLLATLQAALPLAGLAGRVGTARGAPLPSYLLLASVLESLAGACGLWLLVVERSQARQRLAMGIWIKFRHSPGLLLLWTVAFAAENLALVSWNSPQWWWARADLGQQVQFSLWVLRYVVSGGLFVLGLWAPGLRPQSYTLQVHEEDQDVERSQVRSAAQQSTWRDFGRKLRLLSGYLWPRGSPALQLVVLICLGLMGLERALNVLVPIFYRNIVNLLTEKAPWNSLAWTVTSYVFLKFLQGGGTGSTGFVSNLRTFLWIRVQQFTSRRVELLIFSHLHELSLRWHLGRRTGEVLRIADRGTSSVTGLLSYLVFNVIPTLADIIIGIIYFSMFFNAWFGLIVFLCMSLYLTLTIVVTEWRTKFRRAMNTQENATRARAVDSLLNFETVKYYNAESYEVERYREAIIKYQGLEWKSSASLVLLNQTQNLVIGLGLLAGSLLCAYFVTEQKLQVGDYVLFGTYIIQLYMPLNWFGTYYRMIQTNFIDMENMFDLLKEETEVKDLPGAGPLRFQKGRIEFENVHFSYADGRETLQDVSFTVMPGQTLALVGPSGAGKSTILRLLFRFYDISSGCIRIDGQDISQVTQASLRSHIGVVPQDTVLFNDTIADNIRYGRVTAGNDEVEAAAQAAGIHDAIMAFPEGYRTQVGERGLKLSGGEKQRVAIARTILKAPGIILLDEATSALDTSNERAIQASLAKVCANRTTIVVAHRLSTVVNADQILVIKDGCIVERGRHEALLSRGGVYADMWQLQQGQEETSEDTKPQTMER
# SR-BI uptake up – activators of SR-BI mediated HDL lipid uptake; activation, % at 12.5 µM; CHO ldlA[mSR-BI] cells, DiI-HDL uptake fluorescence, 3 h; 100 = double the neutral-control signal; hit rate 0.096% among 320,000;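 active means mean replicate activation of at least 60% and every replicate at or above 60%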;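 further: 0% = median plate neutral-control signal and 100% = twice that signal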
#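 Assay system: LDL receptor-deficient CHO ldlA cells overexpressing murine SR-BI / Medium: BSA-supplemented, HEPES-buffered Ham's F12, pH 7.4 / Probe or stimulus: DiI-labelled HDL at 10 µg/mL final / Timing: compound with DiI-HDL co-incubation, 3 h at 37 °C / Technique: bottom-read cell fluorescence after medium removal, ex 550/em 595 nm / Measure: HDL uptake via cellular fluorescence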
# FXN GAA850 act – activators of GAA850 frataxin (FXN) promoter; HEK293 lucGAA850 FXN promoter luciferase reporter, 24 h; percent of 10 µM SAHA response; activation, % at 6 µM; hit rate 0.56% among 360,000; AID 540364;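 active means activation above the average of all compounds screened plus 3 SD, cutoff fixed separately per campaign, cut at about 7.5% in these data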;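 further: 0% = DMSO wells and 100% = 10 µM SAHA wells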
# Starred values were filed as active, the others as inactive; . = no result given. An excerpt weighted towards active compounds, which were near 3.9% of everything screened.
SMILES,SR-BI DiI inh,AHR activator,HIF act,ABCB6 inh 2,SR-BI uptake up,FXN GAA850 act
Cn1c(CNC2CCCCC2)nc2ccccc21,-14,19,0,87,14,0
CCNC(=S)N1N=C2c3ccccc3CCC2C1c1ccc(F)cc1 (configuration not stated),.,51*,0,95,.,0
C(=N\Nc1ccccc1)/c1nc2ccccc2s1,6,69*,2,94,-6,1
Cc1ccc(CNC(=O)c2ccc3c(=O)c(O)c(-c4ccc(C)cc4)[nH]c3c2)cc1,23,8,2,98,-23,-6
COc1cccc(CNC[C@H]2O[C@@H](n3cnc(C(N)=O)n3)[C@H](O)[C@@H]2O)c1OCc1ccc(F)cc1Cl,-26,.,.,99,26,0
Cc1cc(C(=O)COC(=O)c2ccc(Br)o2)c(C)n1Cc1ccco1,.,14,4,.,.,.
Cc1cccc(C(=O)NNC(=O)c2ccc(Cl)cc2)c1O,75*,11,1,97,-75,3
CC1CCC(=C(C#N)C(=O)Nc2cccc(Cl)c2)CC1 (configuration not stated),19,-1,.,99,-19,2
O=S(=O)(NCC(c1cccnc1)N1CCN(c2ccccc2F)CC1)c1cccs1 (configuration not stated),-20,2,0,101,20,-1
CCOc1ccccc1NC(=O)c1cc(Cl)ccc1NC(=O)c1ccco1,81*,27,0,91,-81,-2
Cc1ccc(N/C=C/C(=O)c2ccc(C)cc2)cc1,3,-1,3,91,-3,6
COc1ccccc1C/C(N)=N/O,-14,2,204*,105,14,0
Cc1cc(=O)oc2c1c(C)nn2-c1cccc(Cl)c1,14,71*,-1,98,-14,0
COc1ccc(-c2cn3cccnc3n2)cc1NC(=O)C(C)C,-5,49*,1,109,5,1
CCCCN(C(=O)CCC(=O)Nc1cc(C)on1)C(C(=O)NC(C)(C)C)c1cccc(OC)c1OC (configuration not stated),2,3,-20,98,-2,1
COC(=O)c1c(NC(=S)Nc2ccccc2Cl)sc(C)c1C,75*,7,0,104,-75,-1
O=[N+]([O-])c1cccc(N/N=C/c2cc([N+](=O)[O-])ccc2O)c1,30,54*,1,104,-30,1
O=C1NC2(Nc3ccccc31)C(=O)Nc1ccccc12 (configuration not stated),-6,51*,0,96,6,3
O=C(c1ccco1)N1CCN(c2c(-c3ccccc3)c3cc(Cl)ccc3[nH]c2=O)CC1,9,5,0,105,-9,2
C/C(=N\NC(N)=S)c1ccc2c(c1)OCCO2,76*,9,2,101,-76,-1
FC(F)(F)c1nc2ccccc2c2nc3ccccc3n12,-8,50*,0,102,8,3
Cc1ccc(S(=O)(=O)Nc2nc3ccccc3nc2NCC2CCCO2)c(C)c1 (configuration not stated),.,4,0,94,.,0
CC(C)(C)c1cc(C(=O)N/N=C/c2ccc(-c3ccccc3[N+](=O)[O-])o2)n[nH]1,32,50*,2,107,-32,2
CC1(C)C2CCC1(CS(=O)(=O)Nc1cccc(S(N)(=O)=O)c1)C(=O)C2 (configuration not stated),.,-1,-1,96,.,-1
COc1ccccc1C(NC(C)=O)c1cc(Cl)c2cccnc2c1O (configuration not stated),-1,2,0,94,1,-2
SMILES,SR-BI DiI inh,AHR activator,HIF act,ABCB6 inh 2,SR-BI uptake up,FXN GAA850 act
CNc1nc(C)nc(N/N=C/c2ccccc2)n1,-16,18,0,102,16,5
COc1cc2ccccc2cc1C(=O)OCC(=O)N(CC(C)C)c1c(N)n(Cc2ccccc2)c(=O)[nH]c1=O,80*,1,0,89,-80,-5
CCCC(=O)NC(c1ccc2c(c1)OCO2)c1cc(Cl)c2cccnc2c1O (configuration not stated),-17,-2,12*,101,17,-5
CCOc1ccc(NC2=CC(=O)C(=O)c3ccccc32)cc1,21,.,.,99,-21,0
CCOC(=O)N1CCN(S(=O)(=O)c2ccc(Cl)cc2)CC1,13,1,-2,102,-13,2
CC(/C=N/Nc1nc(C)cc(=O)[nH]1)=C\c1ccccc1,-11,8,0,98,11,1
COc1ccc(Oc2nc(-c3ccccn3)ncc2OC)cc1,0,-4,0,94,0,1
O=S(=O)(NCc1ccccc1)NCc1ccccc1F,-11,-2,0,96,11,0
O=[N+]([O-])c1ccc(O)c(/C=N/Nc2ccccn2)c1,54,4,63*,95,-54,-3
COc1ccc2nc(SCC(=O)N3CC(=O)Nc4ccccc43)c(C#N)cc2c1,18,43,0,111,-18,-4
O=C(NC1CCCc2ccccc21)c1cc(S(=O)(=O)N2CCOCC2)ccc1F (configuration not stated),19,3,0,115,-19,0
COc1cc(C(=O)NCC(=O)N/N=C\C(C)=C/c2ccccc2)cc(OC)c1OC,34,-2,-1,106,-34,-2
C(=N\N1CCN(C(c2ccccc2)c2ccccc2)CC1)/c1ccc2c(c1)OCO2,20,-2,-1,97,-20,1
O=C(N/N=C/c1sc(N2CCOCC2)nc1-c1ccccc1)c1ccccc1Cl,83*,2,0,91,-83,3
COc1ccc(OC)c(S(=O)(=O)Oc2ccc(N)c3ccccc23)c1,2,61*,0,107,-2,0
CSc1ccccc1NC(=O)CN(Cc1ccccc1)S(C)(=O)=O,75*,1,0,96,-75,-1
CC(C)CN(C(=O)CSc1nc2ccccc2c(=O)[nH]1)c1c(N)n(CC(C)C)c(=O)[nH]c1=O,-10,-3,.,98,10,-1
COc1ccc(CCNC(=O)/C=C\c2ccccc2)cc1OC,17,4,0,98,-17,3
O=C(NCCS(=O)(=O)N1CCN(c2ccccc2F)CC1)C1CC(=O)N(c2ccc(F)cc2)C1 (configuration not stated),-17,0,456*,100,17,1
CCCCOC(=O)/C(=C/c1cn(C)c2ccccc12)NC(=O)c1ccc(OC)cc1,14,81*,0,94,-14,0
CC1(NC(=S)Nc2ccc3ccccc3c2)CCS(=O)(=O)C1 (configuration not stated),-1,25,2,97,1,1
CCCCN(CCCC)c1ncnc2nc[nH]c12,7,5,1,98,-7,1
O=C(N/N=C/c1cccc2ccccc12)c1cccnc1,.,53*,1,101,.,2
CCN(CC)S(=O)(=O)c1ccc2oc(C(=O)NCc3ccc(C)cc3)c(C)c2c1,76*,6,.,96,-76,-2
CCn1c(/C=C/c2ccccc2)nc2ccccc2c1=O,32,79*,0,97,-26,2
CCOc1cc(/C=N/NS(=O)(=O)c2ccccc2)ccc1OS(=O)(=O)c1ccc(C)cc1,11,3,0,97,-11,1
